# KCNK9 block – human KCNK9 channel inhibition; Q9NPC2; HEK293 KCNK9, FluxOR thallium flux fluorescence; hits give low values; B-score at 10 µM; 310,000 compounds, 1.2% hits; AID 488922;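 active = ratio B-score over 3 SD below the library mean, with starting fluorescence within 5 SD of its mean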;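 note: negative B-score means less thallium flux so channel inhibition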
# Target sequence (Q9NPC2 whole entry, looked up): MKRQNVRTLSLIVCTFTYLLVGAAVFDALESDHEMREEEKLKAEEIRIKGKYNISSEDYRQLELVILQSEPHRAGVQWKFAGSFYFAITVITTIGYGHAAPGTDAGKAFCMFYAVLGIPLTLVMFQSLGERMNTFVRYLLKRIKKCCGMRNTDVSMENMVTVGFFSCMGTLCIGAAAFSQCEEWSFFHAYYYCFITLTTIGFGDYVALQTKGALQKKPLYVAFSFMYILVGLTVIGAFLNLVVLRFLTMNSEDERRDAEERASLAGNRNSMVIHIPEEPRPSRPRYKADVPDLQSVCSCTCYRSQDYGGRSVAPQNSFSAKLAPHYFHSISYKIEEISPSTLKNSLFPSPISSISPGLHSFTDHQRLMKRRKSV
# KCNK3 block – human KCNK3 channel inhibition, primary screen; O14649; AID 602410; CHO-KCNK3 thallium flux, FluxOR fluorescence; hits give low values; B-score at 10 µM; 340,000 compounds, 0.84% hits;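 active = B-score under library mean minus 4 SD, starting fluorescence ratio at most library mean plus 5 SD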;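 note: more negative B-score means stronger inhibition of thallium flux through KCNK3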
# Kir21 block – Kir2.1 (mouse) channel inhibition; P35561; HEK293-Kir2.1, FluxOR thallium flux fluorescence; hits give low values; B-score at 10 µM; 310,000 compounds, 0.85% hits; AID 1672;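 active = fluorescence ratio B-score at or below minus 3 SD of library scores, with starting-brightness B-score within 2 SD, cut at about -4.2 in these data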;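 note: channel flux triggered by added potassium and thallium sulfate stimulus; B-score of peak minus minimum fluorescence over baseline after thallium stimulus; more negative B-score means stronger Kir2.1 block with less thallium influx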
# KCNQ1 block – blocks the human KCNQ1 potassium channel | 310,000 compounds, 1.3% hits | B-score at 10 µM | AID 2642 | P51787 | CHO-K1 KCNQ1, FluxOR thallium flux fluorescence; hits give high values;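 active = compounds whose thallium flux B-score, printed positive for inhibition, exceeds three library SD while starting fluorescence stays within three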;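 note: channel opened by potassium depolarization with thallium stimulus after 20 min compound exposure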
# hERG protect – compounds protecting human hERG from proarrhythmic drug block | Q12809 | CHO-hERG, FluxOR thallium flux, dofetilide IC70 present | activation (rescue from dofetilide block), less the hit threshold, % at 10 µM | 310,000 compounds, 0.51% hits;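 active = activation above the mean of controls blocked by dofetilide plus 5 SD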;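 note: thallium influx through hERG after potassium depolarization seen as dye fluorescence rise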
# KCNQ1 pot – human KCNQ1 channel potentiation or activation; B-score at 10 µM; 310,000 compounds, 0.35% hits; P51787; CHO-K1 KCNQ1, thallium flux FluxOR fluorescence; hits give high values; AID 2648;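 active = fluorescence ratio B-score, a plate-corrected score, at least three library SD, with initial intensity B-score within 5 SD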
#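 System: CHO-K1 cells stably expressing KCNQ1 / Medium: assay buffer for compound exposure, DMSO matched across wells / Reagent: thallium- and potassium-containing depolarizing buffer / Compound: one concentration, matched DMSO / Incubation: 20 min compound pretreatment at room temperature / Measured by: kinetic FluxOR fluorescence, 10 s baseline plus 110 s post-stimulus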
# An asterisk follows results filed as active; i = inactive; / = no result shown. Only some compounds are listed: those with a hit (about 3.7% of all), similar ones and a draw of the others.
SMILES,KCNK9 block,KCNK3 block,Kir21 block,KCNQ1 block,hERG protect,KCNQ1 pot
COC(=O)Cc1ccc(NC(=S)NCc2ccccc2OC)cc1,i,i,-0.02,i,-7.2,i
c1ccc(-c2ncc(-c3ccn[nH]3)s2)cc1,i,i,-1.57,i,-6.1,i
Cc1cccc(C(=O)NC(=S)NNC(=O)COc2c(C)cccc2C)c1,i,i,1.06,i,17.3*,13*
Cc1ccn2c(C(=O)CSc3ccc(Cl)cc3)c(C)nc2c1,i,i,0.06,i,-5.6,i
CC(C)c1cc(NC(=O)c2ccccc2)cc(C(C)C)c1O,i,i,-2.59,i,-3.3,i
CCCCCc1n[nH]c2c1CCCC2,i,i,-1.54,i,-10.1,i
C=CCn1c(O)c(N=NC(=S)Nc2ccccc2F)c2ccccc21,i,i,-2.58,i,102.4*,48*
C[C@H](NS(=O)(=O)OCC(Cl)(Cl)Cl)C1CC1c1ccccc1 (stereo partly drawn),i,i,1.09,6*,-10.2,i
CC(C)(C)C(=O)/C(=C\c1ccc([N+](=O)[O-])cc1)n1cncn1,i,/,-7.29*,i,-5.7,i
CCOC(=O)[C@H]1[C@H]2COc3ccc(Br)cc3[C@@H]2N2C(=O)CN(Cc3ccccc3)C(=O)[C@@]12C,/,i,/,/,/,/
N#C/C(=C/c1ccc(Sc2nc3ccccc3[nH]2)o1)c1cccc(Br)c1,i,-10.2*,0.36,i,-9.5,i
CC(C)c1ccc(NC(=O)Cc2c(C(=O)O)n(C)c3ccccc23)cc1,i,i,1.99,i,-12.7,i
Cc1ccccc1-n1c(C)cc(/C=N/NC(=O)c2ccncc2)c1C,i,i,0.3,i,-13.8,11*
COc1ccc(OC)c(C(=O)NC2CCSc3ccccc32)c1 (stereo not drawn),i,i,-0.06,i,-4.5,i
O=S(=O)(Nc1nc2ccccc2nc1NCc1ccco1)c1ccc(F)cc1,i,i,-0.21,i,-5.8,i
COC(=O)c1cc(C#N)c(N2CCN(C)CC2)nc1C,i,i,-0.3,i,-8.8,i
CN(C)CCNC(=O)/C(=C/c1ccc(-c2ccc(Cl)cc2Cl)o1)NC(=O)c1ccccc1,i,i,-5.63*,i,-21.1,i
COc1ccc(C(=S)N2CCCC2)cc1C,i,i,0.75,i,-0.7,i
Cc1cc(/C=N/n2c(COc3ccccc3)nc3ccccc3c2=O)c(O)c([N+](=O)[O-])c1,i,i,1.18,13*,-12.5,i
Cc1ccc(S(=O)(=O)NCCC(=O)OCC(=O)N2CCCC2=O)cc1C,i,i,0.73,i,-15.8,i
Cc1sc(NC(=O)c2ccco2)c(C(c2cccnc2)N2CCN(c3ccc(F)cc3)CC2)c1C (stereo not drawn),-6.63*,-12.5*,-0.43,8*,-12.2,i
O=C(Nc1cc(C(F)(F)F)ccc1Cl)C(Sc1ccccn1)c1ccccc1 (stereo not drawn),-8.09*,i,1.16,i,3.1,i
Cc1ccc(NS(=O)(=O)c2ccc(Cl)nc2)c(C)c1,/,i,/,/,/,/
CCC/C=C(\CCC)C(NS(=O)(=O)c1cccc2cccnc12)c1ccc(C(=O)OC)cc1 (stereo not drawn),i,/,-0.1,6*,-11.8,i
CC1c2ccsc2CCN1S(=O)(=O)c1ccccc1 (stereo not drawn),i,i,-6.85*,i,-15.0,i
SMILES,KCNK9 block,KCNK3 block,Kir21 block,KCNQ1 block,hERG protect,KCNQ1 pot
CC1(C)CCC(=O)N2CC[C@H]3C[C@H](OC(=O)Nc4ccc5c(c4)OCO5)C[C@@H]1[C@H]32,-8.04*,i,-1.37,i,-8.8,i
Cc1nn(CC(=O)NCCCN2CC(C)CC(C)C2)c(=O)c2cccn12 (stereo not drawn),i,i,-0.38,i,-4.6,i
CCn1c(SCC(=O)Nc2nccs2)nnc1-c1cc2cccc(OC)c2o1,i,i,-1.95,i,-5.6,i
Cc1ccc(S(=O)(=O)N2CCCC2C(=O)NCc2ccc3c(c2)OCO3)cc1 (stereo not drawn),i,i,0.12,i,9.9*,i
COc1c(C)cc(C(=O)C2CCCN(C(=O)c3csc(C)n3)C2)cc1C (stereo not drawn),i,i,1.35,i,-6.4,i
Cc1ccc(C(C)C)cc1S(=O)(=O)NCc1ccccn1,i,i,-5.83*,i,-1.7,i
CNc1ccccc1NC(=O)C1CCCN1C(=O)OCc1ccccc1 (stereo not drawn),i,i,-1.16,i,-8.1,i
CCc1nn2cc(C(=O)c3cc(Cl)ccc3O)cnc2c1-c1ccc(F)cc1,i,i,-0.43,8*,-10.5,i
Clc1ccc(SCc2cc(Cl)nc(-c3ccccc3)n2)cc1,-6.68*,i,-0.7,i,-7.3,i
NCC(c1ccccc1Cl)c1c[nH]c2ccccc12 (stereo not drawn),i,i,-0.73,i,-5.3,i
COc1ccc(-c2csc(NC(=O)Cc3ccccc3F)n2)c(OC)c1,-6.86*,i,0.85,i,-7.3,i
C#CCOCCOCCOCCNc1nc(N2CCN(C(=O)[C@H]([C@@H](C)CC)n3cc([C@@H](N)CC(C)C)nn3)CC2)nc(N2CCN(C(=O)[C@H](CCCCN)n3cc([C@@H](N)CO)nn3)CC2)n1,i,i,-0.42,i,-10.8,i
CCCCC1=CC2=CC(=O)C(C)(OC(=O)c3ccco3)C(=O)C2=CO1 (stereo not drawn),i,/,0.02,i,-7.5,i
C/C(=N\NC(=O)COc1ccc(C)cc1C(C)C)c1ccc(-n2ccnc2)cc1,i,i,-0.01,i,5.6*,i
CCCn1c(O)c(N=NC(=O)c2ccco2)c2ccccc21,i,i,0.2,i,59.7*,i
O=C(Cn1c(=O)oc2cc(S(=O)(=O)N3CCCCCC3)ccc21)NC1CCCCC1,i,i,0.24,i,-7.3,i
CCCOc1ccc(OCCOCCN2CCc3ccccc3C2)cc1,i,i,-10.1*,i,-9.7,i
COc1ccc(S(=O)(=O)Nc2cc3c4c(c2)C(C)C(=O)N4CCC3)cc1OC (stereo not drawn),i,i,-1.18,i,-6.5,i
CC(=O)Nc1cc2nc(C)n(Cc3ccccc3[N+](=O)[O-])c2nc1C,i,i,-0.02,i,-10.8,i
CSCCC(NC(=O)c1cccc(C)c1)C(=O)OCC(=O)NC(=O)c1cccn1C (stereo not drawn),i,i,-0.44,i,-8.2,i
